# Bioassay records (PubChem BioAssay)
# MsrA inh – inhibits bovine methionine sulfoxide reductase A. inhibition, % at 15.5 µM. 360,000 compounds, 0.75% hits. purified bovine MsrA, absorbance read-out;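 further: 0% = vehicle wells with enzyme and 100% = reference inhibitor wells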
# bovine MsrA act – bovine methionine sulfoxide reductase A activation | purified bovine MsrA, absorbance read-out | activation, % at 10.6 µM | 360,000 compounds, 0.3% hits; in the data active means activation above about 7.5%;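 further: 0% = vehicle and 100% = reference activator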
# MC4R ag barr – activates human MC4R beta-arrestin recruitment. 360,000 compounds, 0.98% hits. activation, % at 8.9 µM. U2OS MC4R beta-arrestin complementation, luminescence; percent of melanotan II response, DMSO zero. P32245;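 active means activation above a per-plate cutoff, the mean activation of sample wells on that plate plus 3 SD, cut at about 8% in these data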
# Target sequence (P32245 whole entry, looked up): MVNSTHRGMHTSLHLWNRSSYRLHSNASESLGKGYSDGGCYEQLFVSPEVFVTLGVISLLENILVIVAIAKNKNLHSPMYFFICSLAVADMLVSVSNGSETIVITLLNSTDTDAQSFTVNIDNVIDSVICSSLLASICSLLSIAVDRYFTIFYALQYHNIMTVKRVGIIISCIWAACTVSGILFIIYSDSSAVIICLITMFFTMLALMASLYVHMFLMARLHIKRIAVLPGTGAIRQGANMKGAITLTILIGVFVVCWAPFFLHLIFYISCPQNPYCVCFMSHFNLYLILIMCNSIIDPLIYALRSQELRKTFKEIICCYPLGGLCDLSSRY
# MC4R antagonist – antagonists of human melanocortin 4 receptor (MC4R); P32245; MC4R-expressing cells, MTII-stimulated cAMP, LANCE TR-FRET; inhibition, % at 6.5 µM; 360,000 compounds, 0.48% hits;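 active means inhibition above its plate's cutoff, the mean of tested wells on that plate plus 3 SD, cut at about 29% in these data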;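 further: 0% = Melanotan II alone and 100% = Melanotan II plus saturating MCL0020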
#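 Assay system: U2OS cells stably expressing human melanocortin 4 receptor (MC4R) / Dosing: 6.5 µM / Timing: compound 30 min, challenge 1 h, detection 1 h / Measured by: Eu-cAMP/anti-cAMP TR-FRET, emission 671 nm / Replicates: singlicate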
# MsrA conf – bovine MsrA inhibition, confirmed | 2,300 compounds, 41% hits | AID 651822 | shares compounds with MsrA inh | purified bovine MsrA, absorbance read-out | inhibition, % at 15.5 µM;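 further: coupled to thioredoxin reductase with NADPH and selenocystamine and DMSO as substrate; 0% = vehicle only and 100% = full effect of reference inhibitor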
# Starred values were filed as active, the others as inactive; . = not tested or not shown. In the library only some 2.3% were active in any assay of this set; here they are far more common. Unless noted, no stated cut-off is given here; in the data, active means inhibition above about 4.5%; inactive means the rest.
SMILES,MsrA inh,bovine MsrA act,MC4R ag barr,MC4R antagonist,MsrA conf
O=c1[nH]c(=O)n(-c2cccc(Cl)c2)c(O)c1C=NCCCN1CCOCC1,13*,-1,0,0,6.8*
Cc1ccccc1-n1c(O)c(C=Nc2ccc3c(c2)OCO3)c(=O)[nH]c1=O,4.7*,-4,-2,0,3
COc1cc(C=C2C(=O)NC(=O)NC2=O)ccc1OCc1ccc([N+](=O)[O-])cc1,2,-3,-2,18,.
COc1ccc(-c2nn(Cc3ccccc3)cc2C(=O)NC2CC2)cc1OC,1,-1,1,3,.
O=C(NN=Cc1ccc(N(CCCl)CCCl)cc1)c1cc(=O)[nH]c(=O)[nH]1,4,1,1,2,.
O=C(N/N=C/c1c(O)n(CCc2ccc(F)cc2)c(=O)[nH]c1=O)c1ccccc1,0,4,2,2,.
N/C(=N\[N+](=O)[O-])N/N=C/c1ccc(O)cc1,5.3*,-7,-1,1,4
NC(=O)c1cc([N+](=O)[O-])cc([N+](=O)[O-])c1,1,3,0,5,.
CC(Cc1ccccc1)NC(=O)/C=C/c1ccc(Cl)cc1 (centres undefined),-1,-4,-1,2,.
O=C1NS(=O)c2cc([N+](=O)[O-])cc([N+](=O)[O-])c21 (centres undefined),2,0,-1,-1,.
Cc1ccccc1-c1ccc2n1Cc1cnnn1-c1ccccc1-2,5.5*,-4,0,-1,0
O=C1CC(=O)N(c2cccc(Br)c2)C(=O)N1,1,0,0,3,.
COc1ccccc1N1CCN(Cc2cccc(OC)c2O)CC1,-1,0,-2,11,.
O=c1[nH]c(=S)n(Cc2ccc(F)cc2)c(O)c1C=NCc1cccnc1,4.8*,-8,-3,5,4
CN(C)C(=O)Oc1ccnc2cc(Cl)ccc12,-1,-2,1,-5,.
COc1ccc(Cn2c(O)c(/C=N/NC(=O)c3ccccc3O)c(=O)[nH]c2=O)cc1,6.2*,-4,-4,20,5.4*
CC(C)COc1ccc(Cc2c(O)[nH]c(=S)[nH]c2=O)cc1,-1,-9,0,1,.
CCn1c(P(C)(=O)O)nc2cc(NC(=O)c3ccccc3F)ccc21,-1,-3,-2,15,.
Cc1ccc(-n2c(O)c(C=NCCN3CCOCC3)c(=O)[nH]c2=O)cc1,0,-4,-2,-2,.
O=c1[nH]c(=S)n(Cc2ccc(F)cc2)c(O)c1/C=N/N1CCCCC1,2,-1,-2,-3,.
N#C/C(=C\c1ccc(O)cc1)C(=O)O (tested in a mixture with another compound),4.7*,-2,-2,1,2
COc1ccc(Cn2c(O)c(/C=N/NC(=O)c3ccncc3)c(=O)[nH]c2=O)cc1,4,-6,0,-2,.
Cc1nc2cc(C(F)(F)F)ccc2n1C1CCN(Cc2nnnn2CCc2ccccc2)CC1,0,3,2,7,.
NC(Cc1ccc(Cl)cc1)c1csc(Nc2ccccn2)n1 (centres undefined),1,1,3,-2,.
COc1ccc(CC(=O)C2C(=O)N(C)c3ccccc32)cc1OC (centres undefined),4.9*,-10,-1,-4,2
SMILES,MsrA inh,bovine MsrA act,MC4R ag barr,MC4R antagonist,MsrA conf
CC(C)(C)c1cc([N+](=O)[O-])cc(C(C)(C)C)c1O,22*,.,.,.,18*
Cc1cccc(OCCn2cccc2/C=C2/C(=O)NC(=O)N(Cc3ccco3)C2=O)c1,-1,-3,-1,-12,.
Cc1cc(N(CCCl)CCCl)ccc1C=NNC(=O)c1cccnc1,5.3*,-13,0,-10,4
O=c1[nH]c(=S)n(C2CC2)c(O)c1C=NCC1CCCO1 (centres undefined),6.2*,-7,-1,5,3
CC(=O)C1CCC2(O)C3CCC4=CC(=O)CCC4(C)C3CCC12C (centres undefined),-1,2,2,2,.
O=C(/C=C/C=C/c1ccccc1)CC1(O)C(=O)Nc2ccccc21 (centres undefined),7.2*,-4,1,2,5.6*
CC(=O)/C=C/c1ccccc1,-1,0,-1,7,.
N/C(=N\N=C\c1ccc(O)cc1O)N[N+](=O)[O-],4,-6,-2,-11,.
CC(C)n1c(O)c(C=NCc2ccccc2)c(=O)[nH]c1=S,5.2*,-5,-1,1,2
Cc1c(N=Cc2c(O)n(Cc3ccc(F)cc3)c(=O)[nH]c2=O)c(=O)n(-c2ccccc2)n1C,4.9*,-2,3,12,3
COc1cc(/C=C/[N+](=O)[O-])ccc1O,5.5*,-8,-4,3,4.7*
O=c1[nH]c(=S)n(Cc2ccc(F)cc2)c(O)c1C=NCC1CCCO1 (centres undefined),5.7*,-4,-1,-1,3
C=CCn1c(O)c(/C=C/C=Nc2ccccc2)c(=O)[nH]c1=O,5.7*,0,0,-20,1
O=C(Cc1cc(=O)oc2cc(O)ccc12)NN=Cc1ccc(N(CCCl)CCCl)cc1,7.3*,-9,-6,4,6.1*
Cc1ccc(C(=O)NCCN2CCC3(CC2)C(=O)NCN3c2ccccc2)cc1,0,.,.,.,.
COc1ccc(-c2cc(=NCCC(=O)O)c3cc(C)ccc3o2)cc1,4.8*,-5,-3,8,4.6*
N#CCCn1cc(C(=O)Nc2ccccc2Br)c(-c2ccc3c(c2)OCCO3)n1,0,-1,-2,20,.
CCOc1cc(C=C2C(=O)NC(=S)NC2=O)ccc1O,4.8*,-6,-2,4,2
O=C(N/N=C/c1c(O)n(CCc2ccccc2)c(=O)[nH]c1=O)c1ccccc1O,4.9*,-6,-2,-1,4
